Measured values gathered from unrelated publications.
Each line is one published result; the experiments were not run side by side.
Target: Serine/threonine-protein kinase Sgk3 (SGK3, Homo sapiens, UniProt Q96BR1)
Residues used in one study (Q96BR1 1-496): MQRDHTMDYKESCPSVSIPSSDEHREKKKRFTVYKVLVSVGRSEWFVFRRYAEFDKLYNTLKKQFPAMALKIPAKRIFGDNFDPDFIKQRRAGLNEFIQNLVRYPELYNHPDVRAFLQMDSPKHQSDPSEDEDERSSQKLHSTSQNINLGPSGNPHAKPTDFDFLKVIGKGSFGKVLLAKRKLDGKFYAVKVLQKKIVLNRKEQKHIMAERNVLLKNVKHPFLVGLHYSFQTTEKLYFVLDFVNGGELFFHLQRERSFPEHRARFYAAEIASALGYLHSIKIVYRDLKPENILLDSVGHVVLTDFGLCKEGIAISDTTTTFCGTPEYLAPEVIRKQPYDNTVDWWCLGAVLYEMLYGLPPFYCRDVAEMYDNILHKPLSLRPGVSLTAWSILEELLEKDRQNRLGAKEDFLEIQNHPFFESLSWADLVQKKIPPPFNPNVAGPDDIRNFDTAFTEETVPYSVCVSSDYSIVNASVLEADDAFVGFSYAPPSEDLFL

CS(=O)(=O)CCNCc1ccc(-c2ccc3ncnc(Nc4ccc(OCc5cccc(F)c5)c(Cl)c4)c3c2)o1
remaining signal (cell-free assay; 0.5 µM): 102%

Cc1cnc(NC2CCOCC2)nc1-n1cnc(C(=O)NC(CN)c2cc(F)cc(Cl)c2)c1 (stereo not drawn)
remaining activity (enzyme activity; inhibitor; radiometric; 1 µM): 92%

CC(C)(C)c1nc2c(s1)c1nc(N)ncc1c1ccc(NS(=O)(=O)c3c(F)cccc3F)c(F)c12
remaining activity (enzyme activity; inhibitor; radiometric; 1 µM): 89%

COc1cc2ncnc(Nc3ccc(Oc4ccccc4)c(C)c3C)c2cc1OC
inhibition (enzyme activity; inhibitor; 1 µM): -5%

O=C(Nc1cnn(-c2csc(C(=O)NC3COC3)c2)c1)Nc1ccccc1Cl
remaining activity (enzyme activity; inhibitor; 5 µM): 93.8%

CNCc1ccccc1-c1csc([C@@H](C)Nc2nc(C)nc3cc(OC)c(OC)cc23)c1
remaining binding (cell-free assay; competition with immobilised ligand; 1 µM): 78%

C[C@@H]1CCN(C(=O)CC#N)C[C@@H]1N(C)c1ncnc2[nH]ccc12
remaining signal (cell-free assay; inhibitor; 0.5 µM): 98.1%

CNC(=O)c1ccc(Nc2ncc(C(F)(F)F)c(NCc3nccnc3N(C)S(C)(=O)=O)n2)cc1
remaining binding (cell-free assay; competition with immobilised ligand; 0.1 µM): 85%

CCCCNc1ncc2c(-c3ccc(F)cc3)nn(C[C@H]3CC[C@H](N)CC3)c2n1
inhibition (target engagement in cells; inhibitor; chemoproteomics; 20 mM): -2.1%

CCCS(=O)(=O)Nc1ccc(F)c(C(=O)c2c[nH]c3ncc(-c4ccc(Cl)cc4)cc23)c1F
inhibition (enzyme activity; inhibitor; 1 µM): < 10%

CCN(CC)c1ccc(C2=NNC(=O)CC2C)cc1[N+](=O)[O-] (stereo not drawn)
remaining activity (enzyme activity; inhibitor; 10 µM): 114%

CO[C@@H](C)c1c(Nc2ccc([C@H](N(C)C(=O)C3CCS(=O)(=O)CC3)C(F)(F)F)cc2)cnc2cc(Cl)nn12
remaining binding (cell-free assay; competition with immobilised ligand; 1 µM): 100%

Cc1ccc(C(=O)Nc2ccc(CN3CCN(C)CC3)c(C(F)(F)F)c2)cc1C#Cc1cnc2cccnn12
remaining activity (enzyme activity; inhibitor; 23.5 nM): 70%

COc1cccc2c(NCc3ccccc3)nc(-n3c(N)nc4ccccc43)nc12
inhibition (target engagement in cells; inhibitor; chemoproteomics; 20 mM): -7.6%

Cc1c(NC(=O)c2cc(C(N)=O)nc3cc(F)ccc23)c(C(F)(F)F)nn1Cc1ccc(C#N)cc1
remaining binding (cell-free assay; competition with immobilised ligand; 1 µM): 83%

COc1cc(Cl)c(C(=O)N[C@@H](CN[C@H]2CC[C@@H](N)CC2)Cc2ccc(C#N)cc2)cc1-c1ccc(CN[C@H](C)c2ccc(C)cc2)o1
remaining activity (enzyme activity; inhibitor; 1 µM): 83%

CNC(=O)c1cc(Oc2ccc(NC(=O)Nc3ccc(Cl)c(C(F)(F)F)c3)cc2)ccn1
inhibition (enzyme activity; inhibitor; 0.3 µM): 14%

Cc1ccc(NC(=O)c2ccc(C)c(C(F)(F)F)c2)cc1C#Cc1nn(C2CCC(O)CC2)c2ncnc(N)c12 (stereo not drawn)
remaining signal (cell-free assay; 10 µM): 98%

Cn1nc(C(F)(F)F)cc1-c1cnc(N2CCc3cc(S(=O)(=O)Nc4c(F)cc(Cl)cc4F)cc(N4CCCC4=O)c32)nc1
remaining binding (cell-free assay; competition with immobilised ligand; 1 µM): 78%

N#CCCc1ccc2c(c1)-c1[nH]c3ccc([N+](=O)[O-])cc3c1CC(=O)N2
remaining signal (cell-free assay; 0.5 µM): 99.2%

CO[C@H]1CC[C@H](CNc2ccc(S(=O)(=O)NC(=O)c3ccc(N4CCN(CC5=C(c6ccc(Cl)cc6)CC(C)(C)CC5)CC4)cc3Oc3cnc4[nH]ccc4c3)cc2[N+](=O)[O-])CC1
remaining binding (cell-free assay; competition with immobilised ligand; 1 µM): 99%

Cc1ccc(Nc2nccc(N(C)c3ccc4c(C)n(C)nc4c3)n2)cc1S(N)(=O)=O
inhibition (enzyme activity; inhibitor; 10 µM): 13%

Cc1cc(NC(=O)c2cccc(S(F)(F)(F)(F)F)c2)cc(-n2ccn3nc(-c4cccnc4)cc23)c1
remaining binding (cell-free assay; competition with immobilised ligand; 1 µM): 72.1%

O=C(Nc1cnn(-c2csc(C(=O)NC3COC3)c2)c1)Nc1c(F)cccc1Cl
remaining activity (enzyme activity; inhibitor; 5 µM): 95.3%
